Consider 8 compounds from ChEMBL document CHEMBL2439972, “Synthesis, pharmacological and structural characterization, and thermodynamic aspects of GluA2-positive allosteric modulators with a 3,4-dihydro-2H-1,2,4-benzothiadiazine 1,1-dioxide scaffold” (J Med Chem, 2013).

Structures are written as SMILES.

The target in assay [1] is Glutamate receptor 2 (Rattus norvegicus) (UniProt P19491). As to the kind of experiment: Positive allosteric modulation of GluA2 receptor in rat embryonic cortex neuron assessed as concentration required to 2 fold increase of AMPA-induced membrane depolarization by fluorescence assay. A digest of the protocol:
(§1)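 Rat E16 cortical cells cultured 18 days (37 °C, 5% CO2) were loaded with membrane-potential dye for 1 h at room temperature and read on an imaging plate reader. After a 10 s baseline, AMPA (300 μM) was added for 3 min, then compound plus AMPA for 3 min. Signal was averaged over the last 15 s, as area under the curve. Outputs: EC2× (2-fold increase), EC50, Emax relative to AMPA alone (×1). Mean ± SEM (n).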

The target in assay [2] is T1, Glutamate receptor 2 (Rattus norvegicus, UniProt P19491). As to the kind of experiment: Positive allosteric modulation of GluA2 receptor in rat embryonic cortex neuron assessed as increase of AMPA-induced membrane depolarization by fluorescence assay. A digest of the protocol:
as §1

For assay [3], the target named is Glutamate receptor 2 (Rattus norvegicus) (UniProt P19491). Put plainly: Positive allosteric modulation of GluA2 receptor in rat embryonic cortex neuron assessed as increase of AMPA-induced membrane depolarization by fluorescence assay relative to AMPA. A digest of the protocol:
as §1

Assay [4] can be described thus: Binding affinity to rat LBD of GluA2 receptor L483Y and N754S mutant at 243 uM by isothermal titration calorimetry analysis. (In general: Isothermal titration calorimetry measures the heat released or taken up as one component is titrated into another.)
A short description of assay [5]: Positive allosteric modulation of GluA2 receptor (unknown origin) expressed in Xenopus laevis oocytes assessed as concentration required to 2 fold increase of AMPA-induced membrane depolarization by voltage clamp assay. As to conditions: Oocyte.
Assay [6] concerns the target T1, Glutamate receptor 2. Put plainly: Positive allosteric modulation of GluA2 receptor in rat embryonic cortex neuron assessed as increase of AMPA-induced membrane depolarization by FLIPR assay. Put shortly: (§2)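 FLIPR version of the membrane-potential dye assay on primary rat embryonic cortical neurons, same principle on a different plate reader. Measures depolarization evoked by 300 μM AMPA. Outputs: EC2× (modulator concentration doubling the AMPA response), EC50, Emax normalized to the AMPA response (×1).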

The target of assay [7] is Glutamate receptor 2 (Rattus norvegicus) (UniProt P19491). As to the kind of experiment: Positive allosteric modulation of GluA2 receptor in rat embryonic cortex neuron assessed as concentration required to 2 fold increase of AMPA-induced membrane depolarization by FLIPR assay. A digest of the protocol:
as §2

Assay [8] has the same target. As to the kind of experiment: Positive allosteric modulation of GluA2 receptor in rat embryonic cortex neuron assessed as increase of AMPA-induced membrane depolarization by FLIPR assay relative to AMPA. A digest of the protocol:
as §2

Glutamate receptor 2 (Rattus norvegicus), sequence (P19491 whole entry): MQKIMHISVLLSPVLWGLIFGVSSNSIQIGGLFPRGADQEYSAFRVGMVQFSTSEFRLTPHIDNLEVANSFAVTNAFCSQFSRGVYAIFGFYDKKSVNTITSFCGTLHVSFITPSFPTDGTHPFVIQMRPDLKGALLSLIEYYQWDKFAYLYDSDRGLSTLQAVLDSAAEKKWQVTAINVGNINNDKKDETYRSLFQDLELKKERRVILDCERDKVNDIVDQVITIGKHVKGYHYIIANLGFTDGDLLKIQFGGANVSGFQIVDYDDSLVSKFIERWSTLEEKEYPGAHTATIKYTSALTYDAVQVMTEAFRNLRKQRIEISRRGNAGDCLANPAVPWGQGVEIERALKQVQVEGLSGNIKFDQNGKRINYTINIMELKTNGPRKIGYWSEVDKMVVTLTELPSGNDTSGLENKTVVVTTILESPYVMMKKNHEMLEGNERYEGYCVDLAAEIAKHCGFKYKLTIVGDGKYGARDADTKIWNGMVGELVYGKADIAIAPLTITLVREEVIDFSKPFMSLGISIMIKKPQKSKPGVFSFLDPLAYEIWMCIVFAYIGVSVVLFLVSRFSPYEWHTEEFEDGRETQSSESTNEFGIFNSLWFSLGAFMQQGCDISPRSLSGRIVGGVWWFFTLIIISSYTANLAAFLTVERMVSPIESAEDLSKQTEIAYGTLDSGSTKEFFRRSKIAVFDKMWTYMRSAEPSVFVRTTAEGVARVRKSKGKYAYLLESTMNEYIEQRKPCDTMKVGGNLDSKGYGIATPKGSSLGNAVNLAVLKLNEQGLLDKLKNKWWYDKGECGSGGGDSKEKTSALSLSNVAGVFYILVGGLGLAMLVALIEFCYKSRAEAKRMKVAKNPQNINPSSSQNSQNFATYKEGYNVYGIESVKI
T1 sequence (P19491 whole entry): as above

Broadly, the EC50 is the concentration giving half of the maximal effect. As for `O=S1(=O)NCN(C2CC2)c2ccc(Br)cc21`, the Activity in assay [1] amounted to 1.27 µM. Further, in assay [2], the EC50 was 4.83 µM. For the same compound, the fold change (FC) in assay [3] was 9.3.
`Cc1ccc2c(c1)S(=O)(=O)NCN2C1CC1`: the Activity in assay [1] is 5.13 µM. Moreover, in assay [3], the fold change (FC) was found to be 8.7.
For the compound `N#Cc1ccc2c(c1)S(=O)(=O)NCN2C1CC1`, the Activity in assay [1] was found to be 0.47 µM. Besides, the EC50 in assay [2] came to 2.5 µM. Also, the fold change (FC) in assay [3] is 9.2.
By Kd is commonly meant the constant that tells how readily two partners part at equilibrium. The low end stands for tighter binding, the high end for weaker binding. In turn, `O=S1(=O)NCN(C2CC2)c2ccc(F)cc21` returned a Kd in assay [4] of 0.35 µM. Moreover, the Activity in assay [1] was 0.27 µM. Besides, the EC50 in assay [2] was found to be 0.9 µM. In addition, in assay [3], the fold change (FC) was 15.
Take `O=S1(=O)NCN(C2CC2)c2ccc(Cl)cc21`: the Activity in assay [1] is 0.75 µM; in assay [5], 0.8 µM. Besides, the concentration giving a half-maximal response (EC50) in assay [2] was determined as 3.13 µM. Also, the fold change (FC) in assay [3] worked out at 10.9.
Regarding `O=S1(=O)NCN(C2CC2)c2ccc(C(F)(F)F)cc21`, in assay [1], the Activity was over 100 µM.
Consider `O=[N+]([O-])c1ccc2c(c1)S(=O)(=O)NCN2C1CC1`, for which the EC50 in assay [6] stood at 22.5 µM. In assay [7], the Activity turned out to be 14 µM. Besides, in assay [8], the fold change (FC) was 7.
As for `O=S1(=O)NCN(C2CC2)c2ccccc21`, the Activity in assay [1] is 0.73 µM. Besides, in assay [2], the EC50 was found to be 4.17 µM. Also, the fold change (FC) in assay [3] stood at 8.5.
